Active and inactive are the calls of the source. The calls are words filed in the database; no cut-off is given here.

Results on three compounds are retold here after ChEMBL document CHEMBL3351252, “Design, synthesis, and structure-activity relationship studies of a series of [4-(4-carboxamidobutyl)]-1-arylpiperazines: insights into structural features contributing to dopamine D3 versus D2 receptor subtype selectivity” (J Med Chem, 2014).

In test [1] the target is T1, D(3) dopamine receptor (Homo sapiens, UniProt P35462). In words: Inverse agonist activity at D3R in human U2OS cells assessed as inhibition of basal activity at 500 nM by beta-galactosidase based beta-arrestin recruitment assay. It counts as cell-based. (Recruitment of arrestin is a read-out of receptor activation apart from second messengers.)
T1 sequence (P35462 whole entry): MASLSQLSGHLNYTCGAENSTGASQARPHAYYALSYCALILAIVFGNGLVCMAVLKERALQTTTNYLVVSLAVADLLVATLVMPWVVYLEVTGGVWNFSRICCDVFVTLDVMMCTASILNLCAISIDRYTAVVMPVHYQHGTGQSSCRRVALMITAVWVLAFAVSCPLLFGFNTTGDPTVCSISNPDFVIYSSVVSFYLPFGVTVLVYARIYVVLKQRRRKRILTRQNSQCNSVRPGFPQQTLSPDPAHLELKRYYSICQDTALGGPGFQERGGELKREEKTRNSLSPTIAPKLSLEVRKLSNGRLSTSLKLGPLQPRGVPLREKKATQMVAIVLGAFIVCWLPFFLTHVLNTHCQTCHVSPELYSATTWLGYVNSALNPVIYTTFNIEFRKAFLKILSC
Test [2] concerns the target T2, D(2) dopamine receptor (Homo sapiens, UniProt P14416). In words: Displacement of [125I]IABN from human D2LR expressed in HEK293 cell membranes by gamma counting method. In general terms: Loss of bound radioactivity is the signal in a displacement assay; it reports binding, not function.
For test [3], the species on record is Homo sapiens. In words: Selectivity index, ratio of IC50 for human D2LR to IC50 for human D3R by beta-galactosidase based beta-arrestin recruitment assay.
In test [4] the target is T2, D(2) dopamine receptor. In words: Antagonist activity against human D2LR expressed in CHOK1 cells assessed as inhibition of pergolide-induced beta-arrestin translocation by beta-galactosidase based beta-arrestin recruitment assay. It counts as cell-based, CHO-K1.
The target in test [5] is T1, D(3) dopamine receptor. In words: Displacement of [125I]IABN from human D3R expressed in HEK293 cell membranes by gamma counting method.
Test [6] is filed under the species Homo sapiens. In words: Selectivity index, ratio of Ki for human D2LR to Ki or human D3R.
The target in test [7] is T1, D(3) dopamine receptor. In words: Antagonist activity against D3R in human U2OS cells assessed as inhibition of (+)-PD128907-induced beta-arrestin translocation by beta-galactosidase based beta-arrestin recruitment assay. It counts as cell-based.
Test [8] has as its target D(3) dopamine receptor (Homo sapiens, UniProt P35462, S182I). In words: Displacement of [125I]IABN from human D3R S182I mutant expressed in HEK293 cell membranes by gamma counting method. In short, it runs like this: (§1)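 Membranes from HEK 293 cells stably expressing receptor, prepared in 50 mM Tris-HCl pH 7.4/10 mM EDTA/150 mM NaCl and stored at −80 °C. […] Nonspecific binding defined with 2 μM (+)-butaclamol. Filtered, gamma counted. IC50 from single-site nonlinear regression, converted to Ki.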

Test [9] deals with T2, D(2) dopamine receptor. In words: Agonist activity at human D2LR expressed in CHO-K1 cells assessed as stimulation of basal activity by beta-galactosidase based beta-arrestin recruitment assay. Format: cell-based. In short, it runs like this: (§2)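 CHO-K1 cells expressing human D2L receptor, β-arrestin/β-galactosidase fragment-complementation assay. Cells plated 2500/well and grown 48 h at 37 °C. Test compounds given at 11 half-log points from 5 μM, 120 min at 37 °C. Detection reagent added and chemiluminescence read. Results given as % stimulation or inhibition of basal luminescence. Compounds counterscreened for β-gal inhibition.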

The target of test [10] is D(3) dopamine receptor (Homo sapiens, UniProt P35462, E90Q). In words: Displacement of [125I]IABN from human D3R E90Q mutant expressed in HEK293 cell membranes by gamma counting method. The method, boiled down: as §1
D(3) dopamine receptor (Homo sapiens, UniProt P35462, E90Q), sequence (P35462 as listed by the source E90Q): as the sequence (P35462 whole entry) above, with G9S, E90Q counted along it
Test [11] deals with T2, D(2) dopamine receptor. In words: Inverse agonist activity at human D2LR expressed in CHO-K1 cells assessed as inhibition of basal activity by beta-galactosidase based beta-arrestin recruitment assay. It counts as cell-based. The method, boiled down: as §2
Test [12] has as its target T2, D(2) dopamine receptor. In words: Displacement of [125I]IABN from chimeric human D2 receptor possessing extracellular loop II of D3 receptor expressed in HEK293 cell membranes by gamma counting method.
In test [13] the target is T1, D(3) dopamine receptor. In words: Displacement of [125I]IABN from wild type human D3R expressed in HEK293 cell membranes by gamma counting method. The method, boiled down:
as §1

Test [14] deals with T2, D(2) dopamine receptor. In words: Displacement of [125I]IABN from wild type human D2R expressed in HEK293 cell membranes by gamma counting method.
Test [15] deals with T2, D(2) dopamine receptor. To be noted: CHO-K1, 500 nM.
Test [16] deals with T1, D(3) dopamine receptor. In words: Displacement of [125I]IABN from chimeric human D3 receptor possessing extracellular loop II of D2 receptor expressed in HEK293 cell membranes by gamma counting method. The method, boiled down: as §1
The target of test [17] is T2, D(2) dopamine receptor. In words: Agonist activity against human D2R expressed in HEK293 cells assessed as inhibition of forskolin-induced adenyl cyclase activity at 10 times Ki relative to quinpirole. Format: functional, cell-based. The method, boiled down: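 Whole HEK 293 cells expressing human D2R, prelabelled with [2,8-3H]adenine for 75 min at 37 °C, then given 0.1 mM IBMX. […] Stopped with TCA. [3H]cAMP separated on Dowex/alumina. Inhibition normalized to 1 μM quinpirole. Mean ± SEM of ≥3 experiments.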

The target in test [18] is D(3) dopamine receptor (Homo sapiens, UniProt P35462, E90A). In words: Displacement of [125I]IABN from human D3R E90A mutant expressed in HEK293 cell membranes by gamma counting method. In short, it runs like this: as §1
D(3) dopamine receptor (Homo sapiens, UniProt P35462, E90A), sequence (P35462 as listed by the source E90A): as the sequence (P35462 whole entry) above, with G9S, E90A counted along it
Test [19] has as its target T2, D(2) dopamine receptor. In words: Agonist activity at human D2R expressed in CHO cells assessed as stimulation of mitogenesis at 10 uM after 24 hrs by [3H]thymidine uptake assay relative to quinpirole. Format: cell-based. The method, boiled down:
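CHOp-D2 cells grown 48–72 h, then serum-starved 24 h. Exposed to 10 μM compound in serum-free α-MEM for 24 h at 37 °C. Pulsed 2 h with 0.25 μCi [3H]thymidine, trypsinized, filtered and counted. Stimulation expressed relative to maximal quinpirole. Two independent experiments.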

Test [20] has as its target T2, D(2) dopamine receptor. In words: Antagonist activity against human D2R expressed in CHO cells assessed as inhibition of quinpirole-induced mitogenesis after 24 hrs by [3H]thymidine uptake assay. It counts as cell-based. In short, it runs like this: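 Serum-starved CHOp-D2 or CHOp-D3 cells given serial dilutions of test compound plus quinpirole (30 nM final). Incubated at 37 °C for 24 h (D2) or 16 h (D3). Then 2 h [3H]thymidine pulse, filtration and counting.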

The target in test [21] is T1, D(3) dopamine receptor. To be noted: CHO, 1 uM.
Test [22] addresses T2, D(2) dopamine receptor. To be noted: CHO, 1 uM.

T2 sequence (P14416 whole entry): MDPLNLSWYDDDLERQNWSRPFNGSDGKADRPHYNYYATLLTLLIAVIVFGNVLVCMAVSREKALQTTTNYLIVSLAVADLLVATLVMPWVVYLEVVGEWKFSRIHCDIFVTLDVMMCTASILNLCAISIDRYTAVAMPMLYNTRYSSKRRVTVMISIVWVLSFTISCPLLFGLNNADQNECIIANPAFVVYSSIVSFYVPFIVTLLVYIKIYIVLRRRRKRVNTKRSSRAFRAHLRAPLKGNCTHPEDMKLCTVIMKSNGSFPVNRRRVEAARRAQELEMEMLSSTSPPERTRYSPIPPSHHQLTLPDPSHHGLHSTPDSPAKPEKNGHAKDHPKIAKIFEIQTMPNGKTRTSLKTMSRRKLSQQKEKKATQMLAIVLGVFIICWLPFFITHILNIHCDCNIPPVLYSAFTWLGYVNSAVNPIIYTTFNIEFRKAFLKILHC
D(3) dopamine receptor (Homo sapiens, UniProt P35462, S182I), sequence (P35462 as listed by the source S182I): as the sequence (P35462 whole entry) above, with G9S, S182I counted along it

The term inhibition denotes the drop in the measured response relative to a control, in per cent. For orientation: Ki means a dissociation constant, usually derived from enzyme kinetics or from competition with a known ligand. High values mean weaker binding, low ones tighter binding. A word on the IC50: it is the point on the concentration scale where inhibition reaches its midpoint. For `CN(C)Cc1c(C(=O)NCCCCN2CCN(c3cc(C(F)(F)F)nc(C(C)(C)C)n3)CC2)[nH]c2ccccc12`, the inhibition on D(3) dopamine receptor [1] was less than 21%. Further, the Ki on D(2) dopamine receptor [2] stood at 527 nM; at D(3) dopamine receptor [5], 25 nM. The Ratio IC50 in the test filed under Homo sapiens [3] turned out to be 22. Also, the IC50 turned out to be 311 nM on D(2) dopamine receptor [4] and 14 nM at D(3) dopamine receptor [7]. Also, the Ratio Ki in the test listed under Homo sapiens [6] came to 21.

On to `CN(C)Cc1c(C(=O)NCCCCN2CCN(c3cc(C(F)(F)F)nc(C(C)(C)C)n3)CC2)nc2ccccn12`, for which the Ki came to 16 nM at D(3) dopamine receptor [8]; 19 nM at D(3) dopamine receptor [10]; 72 nM on D(2) dopamine receptor [12]; 9.1 nM at D(3) dopamine receptor [13]; 191 nM at D(2) dopamine receptor [14]; 27 nM at D(3) dopamine receptor [16]. At D(3) dopamine receptor [18], this compound showed a Ki of 16 nM. Besides, the outcome at D(2) dopamine receptor [9] was inactive. The inhibition result on D(2) dopamine receptor [11] was “inactive”. Besides, the Ratio IC50 in the test filed under Homo sapiens [3] came out at 30. For the same compound, the inhibition against D(2) dopamine receptor [15] is less than 30%; at D(2) dopamine receptor [17], 8.9%. Besides, the Ratio Ki in the test filed under Homo sapiens [6] stood at 10.

For `O=C(NCCCCN1CCN(c2cccc(Cl)c2Cl)CC1)c1cn2ccccc2n1`, the Activity on D(2) dopamine receptor [19] is less than 20%. In addition, at D(2) dopamine receptor [9], the outcome was inactive. At D(2) dopamine receptor [11], the inhibition entry is “inactive”. For the same compound, the values for the Ki on D(2) dopamine receptor [2] and at D(3) dopamine receptor [5] were 12 nM and 0.3 nM, respectively. Further, the Ratio IC50 in the test listed under Homo sapiens [3] amounted to 455. Further, the IC50 was 91 nM on D(2) dopamine receptor [4], 55 nM at D(2) dopamine receptor [20] and 0.2 nM at D(3) dopamine receptor [7]. For the same compound, the inhibition is less than 30% against D(3) dopamine receptor [21], 45% at D(2) dopamine receptor [17] and less than 30% at D(2) dopamine receptor [22]. In addition, the Ratio Ki in the test filed under Homo sapiens [6] is 40.
